The source made the active and inactive calls. No cut-off for these calls is given here.
What was measured:
Human alphaherpesvirus 1 [1] = test: Antiviral activity against Human herpesvirus 1 isolate P42 infected in African green monkey vero cells assessed as reduction in viral titer at 100 uM; format: functional, organism-based
Procedure, shortened: (§1)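 Laboratory HSV-1 F1 or patient-swab HSV-1 isolates were prepared as clarified Vero supernatants. They were incubated 1 h with a range of EGCG concentrations in RPMI 1640/1% FCS at pH 7.4. Titres were determined on Vero cells by 5-day CPE endpoint (Reed-Muench). IC99 was read graphically as 99% titre drop from untreated; mean ± SD, three experiments.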

Human alphaherpesvirus 1 [2] = test: Antiviral activity against Human herpesvirus 1 F1 infected in African green monkey vero cells assessed as reduction in viral titer; format: functional, organism-based; conditions: Human alphaherpesvirus 1, F1, Vero; procedure, shortened: as §1
Human alphaherpesvirus 1 [3] = test: Antiviral activity against Human herpesvirus 1 isolate P15 infected in African green monkey vero cells assessed as reduction in viral titer; format: functional, organism-based; conditions: Human alphaherpesvirus 1, isolate P15, Vero; procedure, shortened: as §1
Human alphaherpesvirus 1 [4] = test: Antiviral activity against Human herpesvirus 1 isolate P32 infected in African green monkey vero cells assessed as log reduction in viral titer at 100 uM within 10 mins; format: functional
Procedure, shortened: (§2)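 In the time course, HSV-1 clinical isolates (clarified Vero supernatants) were exposed to 100 μM EGCG for varying times up to 60 min. Residual infectivity was then titrated on Vero cells by 5-day CPE endpoint with Reed-Muench calculation. Mean ± SD of three separate experiments.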

Human alphaherpesvirus 2 [5] = test: Antiviral activity against Human herpesvirus 2 isolate P11 infected in African green monkey CV1 cells assessed as log reduction in viral titer at 100 uM within 20 mins; format: functional, CV-1
Procedure, shortened: (§3)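 HSV-2 clinical isolates from clarified CV-1 supernatants were held with 100 μM EGCG for timed intervals, from 10 min onward. Surviving virus was titrated on CV-1 cells by 10-fold dilution and 5-day CPE scoring, with TCID50 by Reed-Muench. Values are mean ± SD, three experiments.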

Human alphaherpesvirus 1 [6] = test: Antiviral activity against Human herpesvirus 1 isolate P15 infected in African green monkey vero cells assessed as log reduction in viral titer at 50 uM; format: functional; procedure, shortened: as §1
Human alphaherpesvirus 2 [7] = test: Antiviral activity against Human herpesvirus 2 strain 333 infected in African green monkey CV-1 cells assessed as log reduction in viral titer at 100 uM after 20 mins; format: functional
Procedure, shortened: (§4)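 Time course: clarified CV-1 supernatant of HSV-2 (clinical isolates or strain 333) was exposed to 100 μM EGCG for increasing times. It was then titrated by tenfold dilution on CV-1 cells, three wells per dilution, for 5 days at 37°C with CPE read-out. Reed-Muench TCID50 was compared with the untreated titer. Mean of three separate experiments.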

Human alphaherpesvirus 1 [8] = test: Antiviral activity against Human herpesvirus 1 isolate P42 infected in African green monkey vero cells assessed as log reduction in viral titer at 100 uM after 40 to 60 mins; format: functional; procedure, shortened: as §2
Human alphaherpesvirus 1 [9] = test: Antiviral activity against Human herpesvirus 1 isolate P32 infected in African green monkey vero cells assessed as log reduction in viral titer at 100 uM after 30 mins; format: functional; procedure, shortened: as §2
Human alphaherpesvirus 2 [10] = test: Antiviral activity against Human herpesvirus 2 strain 333 infected in African green monkey CV1 cells assessed as log reduction viral titer at 12.5 ug/ml; format: functional, CV-1
Procedure, shortened: (§5)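 HSV-2 (clinical swab isolates or strain 333) was grown in CV-1 cells and used as clarified supernatant. Virus was exposed to graded EGCG for 1 h in RPMI 1640 with 1% FCS, pH 7.4. Tenfold dilutions were titrated on CV-1 cells, three wells each, 5 days at 37°C, scoring CPE. TCID50 was calculated by Reed-Muench. IC99 was read graphically as 99% titer drop from the zero-concentration titer. Mean of three experiments.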

Human alphaherpesvirus 2 [11] = test: Antiviral activity against Human herpesvirus 2 isolate P47 infected in African green monkey CV1 cells assessed as log reduction in viral titer at 12.5 uM; format: functional, CV-1; procedure, shortened: as §5
Human alphaherpesvirus 2 [12] = test: Antiviral activity against Human herpesvirus 2 isolate P2 infected in African green monkey CV1 cells assessed as log reduction in viral titer at 100 uM within 10 mins; format: functional, CV-1; procedure, shortened: as §3
Human alphaherpesvirus 2 [13] = test: Antiviral activity against Human herpesvirus 2 isolate P2 infected in African green monkey CV1 cells assessed as log reduction in viral titer at 12.5 uM; format: functional, CV-1; procedure, shortened: as §5
Human alphaherpesvirus 1 [14] = test: Antiviral activity against Human herpesvirus 1 isolate P32 infected in African green monkey vero cells assessed as log reduction in viral titer at 50 uM; format: functional; procedure, shortened: as §1
Human alphaherpesvirus 1 [15] = test: Antiviral activity against Human herpesvirus 1 F1 infected in African green monkey vero cells assessed as log reduction in viral titer at 100 uM; format: functional
Procedure, shortened: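 HSV-1 F1 was grown in Vero cells and the clarified supernatant was incubated with 100 μM EGCG for 60 min at 37°C in RPMI 1640/1% FCS, pH 7.4. Titre was then measured on Vero cells from 10-fold dilutions, three wells per dilution, over 5 days at 37°C by CPE. TCID50 was calculated by Reed-Muench; three separate experiments.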

Human alphaherpesvirus 2 [16] = test: Antiviral activity against Human herpesvirus 2 isolate P47 infected in African green monkey CV1 cells assessed as log reduction in viral titer at 100 uM within 20 mins; format: functional, CV-1; procedure, shortened: as §4
Human alphaherpesvirus 1 [17] = test: Antiviral activity against Human herpesvirus 1 isolate P38 infected in African green monkey vero cells assessed as reduction in viral titer; format: functional, organism-based; conditions: Human alphaherpesvirus 1, isolate P38, Vero; procedure, shortened: as §1
Human alphaherpesvirus 2 [18] = test: Antiviral activity against Human herpesvirus 2 isolate P12 infected in African green monkey CV1 cells assessed as log reduction in viral titer at 100 uM within 20 mins; format: functional, CV-1; procedure, shortened: as §3
Human alphaherpesvirus 2 [19] = test: Antiviral activity against Human herpesvirus 2 isolate P22 infected in African green monkey CV1 cells assessed as log reduction in viral titer at 100 uM within 10 mins; format: functional, CV-1; procedure, shortened: as §4
Human alphaherpesvirus 2 [20] = test: Antiviral activity against Human herpesvirus 2 strain 333 infected in African green monkey vero cells assessed as log reduction in viral titer at 100 uM after 60 mins; format: functional
Procedure, shortened: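 Lab strain HSV-2 333 was grown and titrated either in CV-1 cells or in Vero cells. Virus was incubated with 100 μM EGCG for 60 min, then titrated as tenfold dilutions for 5 days at 37°C with CPE scoring. Reed-Muench TCID50 of treated versus control virus gave the titer decrease. Mean of three experiments.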

Human alphaherpesvirus 1 [21] = test: Antiviral activity against Human herpesvirus 1 isolate P56 infected in African green monkey vero cells assessed as log reduction in viral titer at 50 uM; format: functional; procedure, shortened: as §1
Human alphaherpesvirus 1 [22] = test: Binding affinity to Envelope glycoprotein B in Human herpesvirus 1 F1 assessed as macromolecular complex formation by SDS-PAGE
Procedure, shortened: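 Purified HSV-1 gB or gD (500 to 700 μg/ml) was incubated with EGCG (250 μg/ml; 545 μM) in 0.1 M potassium phosphate, pH 7.0, at 35°C for 24 h. Products were denatured at 50°C for 15 min in sample buffer and run on 6.5% SDS-PAGE. Bands were stained with Coomassie blue to detect higher-molecular-weight complexes.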

Human alphaherpesvirus 2 [23] = test: Antiviral activity against Human herpesvirus 2 isolate P12 infected in African green monkey CV1 cells assessed as log reduction in viral titer at 100 uM within 10 mins; format: functional, CV-1; procedure, shortened: as §3
Human alphaherpesvirus 1 [24] = test: Antiviral activity against Human herpesvirus 1 isolate P32 infected in African green monkey vero cells assessed as reduction in viral titer at 100 uM; format: functional, organism-based; procedure, shortened: as §1
Human alphaherpesvirus 2 [25] = test: Antiviral activity against Human herpesvirus 2 isolate P47 infected in African green monkey CV1 cells assessed as log reduction viral titer at 50 uM; format: functional, CV-1; procedure, shortened: as §5
Human alphaherpesvirus 2 [26] = test: Antiviral activity against Human herpesvirus 2 isolate P27 infected in African green monkey CV1 cells; format: functional, organism-based; conditions: Human alphaherpesvirus 2, isolate P27, CV-1; procedure, shortened: as §5

In the case of `O=C(O[C@@H]1Cc2c(O)cc(O)cc2O[C@@H]1c1cc(O)c(O)c(O)c1)c1cc(O)c(O)c(O)c1` [EPIGALOCATECHIN GALLATE], the Activity (Human alphaherpesvirus 1 [1]) is reported as “Active”, the IC99 (Human alphaherpesvirus 1 [2]) is reported as 72.3 µM and the IC99 (Human alphaherpesvirus 1 [3]) is reported as 48.4 µM. It also gave an FC (Human alphaherpesvirus 1 [4]) of 2, an FC (Human alphaherpesvirus 2 [5]) of 3 and an FC (Human alphaherpesvirus 1 [6]) of 2. For the same molecule, the FC (Human alphaherpesvirus 2 [7]) was “>=3”, the FC (Human alphaherpesvirus 1 [8]) was 3 and the FC (Human alphaherpesvirus 1 [9]) was 2. For the same molecule, the FC (Human alphaherpesvirus 2 [10]) was 0.56, the FC (Human alphaherpesvirus 2 [11]) was “>=2” and the FC (Human alphaherpesvirus 2 [12]) was 2. The FC (Human alphaherpesvirus 2 [13]) was “>=2”, the FC (Human alphaherpesvirus 1 [14]) was 2 and the FC (Human alphaherpesvirus 1 [15]) was “>=3”. It also gave an FC (Human alphaherpesvirus 2 [16]) of 3, an IC99 (Human alphaherpesvirus 1 [17]) of 48.2 µM and an FC (Human alphaherpesvirus 2 [18]) of 3. The FC (Human alphaherpesvirus 2 [19]) was 2, the FC (Human alphaherpesvirus 2 [20]) was 4 and the FC (Human alphaherpesvirus 1 [21]) was 2. The Activity (Human alphaherpesvirus 1 [22]) was “Active”, the FC (Human alphaherpesvirus 2 [23]) was 2 and the Activity (Human alphaherpesvirus 1 [24]) was “Active”. For the same molecule, the FC (Human alphaherpesvirus 2 [25]) was greater than 4 and the IC99 (Human alphaherpesvirus 2 [26]) was 12.1 µM.

Source: ChEMBL document CHEMBL1629542, “Epigallocatechin gallate inactivates clinical isolates of herpes simplex virus” (Antimicrob Agents Chemother, 2008)
